Laboratory results from article PMC3281520 (Nature chemical biology, 2012).

Assays:
[1] = target: T1, ProRS (amino acids 998–1513 of human EPRS) (Homo sapiens, UniProt P07814); test: [3H]-HFol binding to immobilized ProRS
T1 sequence (P07814 998-1512 limits assumed): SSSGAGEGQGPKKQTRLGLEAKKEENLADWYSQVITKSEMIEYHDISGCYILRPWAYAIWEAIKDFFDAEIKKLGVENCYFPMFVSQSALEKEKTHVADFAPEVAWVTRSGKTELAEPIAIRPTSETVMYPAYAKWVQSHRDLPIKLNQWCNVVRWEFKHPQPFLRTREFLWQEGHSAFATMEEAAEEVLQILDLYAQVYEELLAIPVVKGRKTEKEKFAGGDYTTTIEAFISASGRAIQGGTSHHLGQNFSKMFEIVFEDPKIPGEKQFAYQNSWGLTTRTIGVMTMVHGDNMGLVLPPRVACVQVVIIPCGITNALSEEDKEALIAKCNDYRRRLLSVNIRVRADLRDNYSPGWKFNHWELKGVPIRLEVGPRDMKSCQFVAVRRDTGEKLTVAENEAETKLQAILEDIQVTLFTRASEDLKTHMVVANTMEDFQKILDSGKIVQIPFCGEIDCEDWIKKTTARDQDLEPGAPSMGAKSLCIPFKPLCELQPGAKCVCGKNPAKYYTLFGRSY
In short: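 His6-tagged human EPRS prolyl-tRNA synthetase domain, expressed in E. coli, immobilized on Ni-NTA beads. Beads washed twice in ice-cold buffer; bound counts by scintillation, with beads given tag-free E. coli extract as background.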

[2] = target: prolyl tRNA synthetase domain of human EPRS (ProRS) (Homo sapiens, UniProt P07814); test: Assay of ProRS activity; assay type: biochemical
[3] = system: translation in rabbit reticulocyte lysate (RRL); test: Cell free in vitro translation in rabbit reticulocyte lysate; assay type: biochemical; conditions: for effect on translation of luciferase RNA in RRL: cell free, luminescence assay (Fig. 2a, 2b); for translation of Nopropep (proline-free polypeptide) in RRL / translation of Propep (polypeptide with proline dipeptide) in RRL: inhibitor 1 μM, anti-myc Western blot (Fig. 2c)
In short: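 Rabbit reticulocyte lysate per kit instructions, standard amino acid mix diluted 5-fold; sometimes preincubated at 30 degrees with another RNA to deplete endogenous charged tRNAs. Luciferase mRNA translation read by luciferase luminescence. Rescue with amino acid mixtures or single amino acids at 1 mM each; triplicates, SD. Myc-tagged peptides ± proline dipeptide: inhibitors 1 μM, proline 1 mM, anti-myc Western blot.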

[4] = Intracellular HF levels by anti-HF ELISA; assay type: in vitro ADME, mouse; conditions: MEFs, 2 mM proline, 2 hours (Supplementary Fig. 11)
[5] = system: AAR pathway in MEFs; test: AAR pathway activation in MEFs; assay type: cell-based, mouse; conditions: 2 hours (Fig. 5a); for stimulation of GCN2 phosphorylation in the presence of proline: 2 mM proline
In short: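 MEFs grown in 10% FCS/DMEM, then exposed to test compound with or without 2 mM proline for 2 h. Lysis was in RIPA with 5 mM EDTA, phosphatase and protease inhibitors. Western blot for total GCN2 and Thr898-phospho-GCN2; three separate experiments. For CHOP: 50 nM test compound ± 2 mM proline, lysis 6 h later, CHOP Western blot with cytoplasmic actin as loading control.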

[6] = system: prolyl-tRNA charging in the RRL system; test: tRNA charging in RRL; assay type: biochemical, rabbit; conditions: doses comparable to those that inhibit translation (Fig. 2d)
In short: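 Rabbit reticulocyte lysate incubated with 1 μCi 14C-proline or 35S-methionine, added bovine tRNA and 2 μM puromycin to block use of charged tRNA in translation, with or without test compound. Total tRNA then extracted with a small-RNA isolation kit. Radioactivity in tRNA measured by liquid scintillation counting; triplicates, SD.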

[7] = system: mTORC1 signaling; test: mTORC1 signaling in T cells and fibroblasts; assay type: cell-based, mouse; conditions: 100 nM HF in MEFs (Supplementary Fig. 10)
[8] = system: primary murine CD4+ CD25− T cells; test: Th17 cell differentiation; assay type: cell-based, mouse
In short: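 CD4+ CD25− T cells from spleens and peripheral lymph nodes of wild-type C57B/6 mice, TCR-activated under Th17-polarizing conditions with test compound and amino acid supplements: 10x EAA or NEAA mixes, or single amino acids at 1 mM. Day 4 restimulation with PMA 10 nM, ionomycin and brefeldin A for 4–5 h. Intracellular cytokine staining, flow cytometry; % IL-17+ IFNγ− cells, triplicate wells, SD.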

[9] = system: mouse embryo fibroblasts (MEFs); test: ECM gene expression and protein production in fibroblasts; assay type: cell-based
In short: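 MEFs in 10% FCS/DMEM were treated with 50 nM test compound and/or 2 mM proline. Exposure was 4 h for CHOP and S100A4 and 24 h for Col1A1 and Col1A2. mRNA by quantitative RT-PCR, normalised to TBP, relative to untreated. Triplicate determinations from triplicate plates; two-tailed Student's t test for compound alone versus compound plus proline.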

## C[C@H](N)C(=O)NS(=O)(=O)OC[C@H]1O[C@@H](n2cnc3c(N)ncnc32)[C@H](O)[C@@H]1O [AlaSAd, alanyl sulfamoyl adenosine]
[1]; 50 nM (Fig. 4a)
  inhibition of binding of [3H]-HFol to ProRS at 50 nM: partially inhibited

## O=C(CC1NCCCC1O)Cn1cnc2cc(Br)c(Cl)cc2c1=O (stereo not shown) [HF, halofuginone]
[2]
  Ki: 18.3 nM
[3]
  effect on translation of luciferase RNA in RRL: inhibited
  translation of Nopropep (proline-free polypeptide) in RRL: no effect
  translation of Propep (polypeptide with proline dipeptide) in RRL: prevent translation
[3]; proline 1 mM, only proline is effective (Fig. 2a)
  translation inhibited by HF, after supplementation of RRL with excess amino acids: restores
[4]
  intracellular accumulation of HF on proline addition: not affected
[5]
  stimulation of GCN2 phosphorylation in the presence of proline: abrogated
  GCN2 phosphorylation in fibroblasts: stimulation
[6]
  incorporation of 14C-Pro into tRNA: inhibited
[7]
  inhibition of mTORC1 signaling: without concomitant inhibition
[1]; Fig. 3a
  competition of [3H]-HFol binding to ProRS: competed
[8]; 10 nM HF, proline 1 mM, only proline effective (Fig. 6a)
  Th17 differentiation in HF-treated T cells with individual amino acid supplement: rescued
[9]; 2 mM proline in the media (Supplementary Fig. 15)
  inhibition of ECM proteins in the presence of proline: reversed
[9]; 24 hours treatment (Fig. 6d)
  production of secreted Type I procollagen and of fibronectin: dramatically inhibited
[9]; MEFs, HF 50 nM, 4 hours (Fig. 6c)
  expression of mRNA encoding CHOP: stimulated
[9]; MEFs, HF 50 nM, 4 hours (S100A4) or 24 hours (Col1A1, Col1A2), restored by proline (Fig. 6c)
  mRNA levels of Col1A1, Col1A2, and S100A4: inhibits
[9]; doses that inhibit ECM protein production (Fig. 6d)
  35S-methionine incorporation into total protein: did not significantly change

## C[C@@H]1C[C@H](C)C[C@H](C)[C@@H](O)CC(=O)O[C@H]([C@@H]2CCC[C@H]2C(=O)O)C/C=C/C=C(/C#N)[C@H](O)[C@@H](C)C1 [Borrelidin, borrelidin]
[8]; Th17 polarizing conditions, borrelidin 6 nM (Supplementary Fig. 13)
  Th17 cell differentiation: inhibited
[8]; threonine 1 mM (Fig. 6b)
  effects on Th17 differentiation on addition of excess cognate amino acid: reversed

## O=C(C[C@H]1NCCC[C@@H]1O)Cn1cnc2ccccc2c1=O [FF, febrifugine]
[3]
  effect on translation of luciferase RNA in RRL: inhibited
  translation of Nopropep (proline-free polypeptide) in RRL: no effect
  translation of Propep (polypeptide with proline dipeptide) in RRL: prevent translation
[5]
  stimulation of GCN2 phosphorylation in the presence of proline: abrogated
  GCN2 phosphorylation in fibroblasts: stimulation
